Bounds are passed on as bounds.

What is called IC50 is the concentration needed to halve the response being measured. The low end stands for higher potency, the high end for lower potency. A word on the Cmax: it is the peak of the concentration-time curve. Broadly, the half-life is the time in which the quantity being followed falls by half.

Data set [1] concerns the target Human immunodeficiency virus type 1 protease (Human immunodeficiency virus 1, UniProt Q72874). In words: In vitro inhibition of HIV-1 protease. The method in brief: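 HPLC-monitored cleavage of peptide H2N-Val-Ser-Gln-Asn-(β-naphthylalanine)-Pro-Ile-Val-OH (0.45 mM final) by purified recombinant HIV-1 protease (1-10 nM final; E. coli maltose-binding-protein fusion, cleaved off, 99% pure). Buffer 50 mM sodium acetate, 1 mg/mL BSA, pH 5.5; DMSO stock. 30 min at 37 °C, quenched with phosphoric acid. Screened at 0.1, 1, 10 μM, then IC50 from five concentrations.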

The test system of data set [2] is Human immunodeficiency virus 1. Nature of the data set: Inhibition of viral replication by XTT endpoint. Type of data set: functional. Conditions: read-out: ED50 (the source's name). The method in brief: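 CEM-SS cells (5000/well) in RPMI with 10% fetal calf serum infected with HIV-1 RF at multiplicity 0.04; compound from DMSO stock, final DMSO at most 0.125%. After 6 days at 37 °C, XTT/PMS added for 4 h; formazan read at 450 nm against 650 nm reference. ED50 = concentration restoring formazan in infected cells to 50% of control cells; mean of two determinations.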
On the technique in general: Formazan colour is commonly taken as a measure of viable cells.

A short description of data set [3]: The maximum plasma concentration was measured on rats after oral administration. Type of data set: ADME, organism-based. Also noted: route oral. Conditions: rat. The method in brief:
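Fasted male Sprague-Dawley rats dosed by gavage as a suspension in 0.2% carboxymethyl cellulose or an ethanol solution: [3H] compound at 1.3 μmol/kg (n = 3) or unlabeled at 22 μmol/kg (n = 2). Plasma quantified by thin-layer radiochromatography (LLOQ 1 nM) or LC/MS/MS (LLOQ 10 nM). Cmax given as mean ± SEM, n = 5.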

Data set [4] is described as follows: The oral bioavailability was measured on rats after oral administration. In kind it is ADME, organism-based. Conditions: rat, in vivo, read-out: Bioavailabiility. In a few lines: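 Male Sprague-Dawley rats (200-350 g), jugular cannula placed the day before, fasted overnight, water ad libitum. [3H]-labelled compound 1.3 μmol/kg iv and po (n = 3 per route, TLRC plasma assay), or unlabelled 9 μmol/kg iv and 22 μmol/kg oral (n = 2 per route, LC/MS/MS). Dosing was iv in ethanol over 5 min and oral by gavage as 0.2% CMC suspension or ethanol solution.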

Data set [5] concerns Human immunodeficiency virus 2. Nature of the data set: The concentration was measured on HIV-2CBL-20 virus. Type of data set: functional. Conditions: read-out: ED50 (the source's name). In a few lines:
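HIV-2 CBL-20 infection of CEM-SS cells (5000/well) at multiplicity 0.04, in RPMI with 10% fetal calf serum; final DMSO at most 0.125%. Incubated 6 days at 37 °C, 5% CO2, then 4 h with XTT/PMS; absorbance at 450 nm (650 nm reference). ED50 from formazan relative to uninfected controls; n = 7.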

For the next data set, the target named is Pepsin A (Sus scrofa, UniProt P00791). Nature of the data set: The inhibitory concentration value was measured on porcine pepsin at 31000 nM. The method in brief: (§1)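 Spectrophotometric assay at 37 °C in 0.1 M formate, pH 3, with chromogenic peptide H-Pro-Thr-Glu-Phe-p-nitro-Phe-Arg-Leu-OH at 0.32 mM final. Reaction started with enzyme: 0.36 units of human liver cathepsin D or 0.03 units of porcine stomach pepsin. Absorbance at 310 nm followed for 20 min; buffer-only controls; highest concentration tested 31000 nM.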

A further data set has as its target Cathepsin D (Homo sapiens, UniProt P07339). In words: The inhibitory concentration value was measured on Human cathepsin D at 31000 nM. The method in brief: as §1
A short description of data set [6]: The biological half life (t1/2) was measured on rats after intravenous administration. In kind it is ADME, organism-based. Conditions: rat, in vivo. The method in brief:
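Male Sprague-Dawley rats (200–350 g), jugular-cannulated, fasted overnight, given an ethanol solution infused iv over 5 min: [3H] compound at 1.3 μmol/kg (n = 3) or unlabeled at 9 μmol/kg (n = 2). Plasma measured by radio-TLC or LC/MS/MS. Half-life by model-independent analysis; mean ± SEM, n = 5.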

In data set [7] the test system is Human immunodeficiency virus 1. In words: The concentration was measured on HIV-1 IIIB virus. Type of data set: functional. Conditions: read-out: ED50 (the source's name). In a few lines: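 Human PBMCs, PHA-stimulated, infected with HIV-1 IIIB at m.o.i. 0.001–0.02 and kept with graded compound. Half the medium was replaced with fresh compound-containing medium on day 3. p24 in supernatant measured by ELISA at day 7; ED50 = dose giving 50% p24 reduction relative to control wells; n = 2.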

The next data set has as its target T1, Renin (Homo sapiens, UniProt P00797).
T1 sequence (P00797 whole entry): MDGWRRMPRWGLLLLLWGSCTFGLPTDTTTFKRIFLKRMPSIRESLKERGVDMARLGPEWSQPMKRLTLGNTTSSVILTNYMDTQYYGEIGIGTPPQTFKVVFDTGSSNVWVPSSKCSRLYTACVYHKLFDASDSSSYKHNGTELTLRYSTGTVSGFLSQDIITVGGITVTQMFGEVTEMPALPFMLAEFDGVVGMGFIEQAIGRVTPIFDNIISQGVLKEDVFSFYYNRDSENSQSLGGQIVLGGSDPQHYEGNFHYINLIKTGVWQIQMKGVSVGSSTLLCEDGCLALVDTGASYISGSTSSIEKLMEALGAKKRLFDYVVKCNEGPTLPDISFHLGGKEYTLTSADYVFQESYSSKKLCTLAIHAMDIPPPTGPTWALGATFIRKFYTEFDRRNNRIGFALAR
Nature of the data set: The inhibitory concentration value was measured on Human renin at 100000 nM.

Chain of Cathepsin D (P07339 65-162 limits assumed): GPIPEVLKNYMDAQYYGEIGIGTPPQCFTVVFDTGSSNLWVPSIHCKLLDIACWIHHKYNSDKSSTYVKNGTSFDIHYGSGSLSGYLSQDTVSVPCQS
Chain of Cathepsin D (P07339 169-412 limits assumed): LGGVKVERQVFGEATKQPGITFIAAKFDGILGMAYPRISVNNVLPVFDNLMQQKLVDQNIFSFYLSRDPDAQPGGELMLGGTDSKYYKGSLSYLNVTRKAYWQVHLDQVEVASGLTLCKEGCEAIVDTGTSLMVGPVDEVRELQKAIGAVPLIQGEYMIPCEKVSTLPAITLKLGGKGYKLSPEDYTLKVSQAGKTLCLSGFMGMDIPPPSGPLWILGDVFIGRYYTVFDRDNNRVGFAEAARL
Chain of Pepsin A (P00791 whole entry): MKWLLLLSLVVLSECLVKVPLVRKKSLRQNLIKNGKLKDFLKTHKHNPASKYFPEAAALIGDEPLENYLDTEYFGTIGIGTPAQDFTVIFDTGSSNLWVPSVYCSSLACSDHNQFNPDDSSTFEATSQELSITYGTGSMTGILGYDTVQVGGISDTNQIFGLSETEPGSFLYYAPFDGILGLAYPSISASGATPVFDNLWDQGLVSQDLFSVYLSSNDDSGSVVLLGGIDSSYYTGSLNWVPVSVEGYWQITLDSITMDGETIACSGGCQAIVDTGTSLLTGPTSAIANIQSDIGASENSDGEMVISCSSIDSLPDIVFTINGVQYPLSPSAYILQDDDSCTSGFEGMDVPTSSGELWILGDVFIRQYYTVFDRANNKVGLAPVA

With `CC(C)(C)OC(=O)N[C@H](CCNC[C@@H](O)[C@H](Cc1ccccc1)NC(=O)OC(C)(C)C)Cc1ccccc1`, in [1], the midpoint of inhibition, the IC50, lay at 2900 nM. On the same count and under the same terms, then `CO[C@H](CNC[C@@H](O)[C@H](Cc1ccccc1)NC(=O)OC(C)(C)C)[C@H](Cc1ccccc1)NC(=O)OC(C)(C)C`, with greater than 10000 nM; and `CC(C)(C)OC(=O)N[C@@H](Cc1ccccc1)[C@H](O)CNC[C@H](O)[C@H](Cc1ccccc1)NC(=O)OC(C)(C)C`, with 4500 nM. In data set [1], `CC(C)(C)CC(=O)N[C@@H](Cc1ccccc1)[C@H](O)CNC[C@@H](O)[C@H](Cc1ccccc1)NC(=O)OC(C)(C)C` came in with a 50% inhibitory concentration (IC50) of 4000 nM. In addition, the EC50 in [2] turned out to be 1200 nM.

`CN(C(=O)OC(C)(C)C)[C@@H](Cc1ccccc1)[C@H](O)CNC[C@@H](O)[C@H](Cc1ccccc1)NC(=O)OC(C)(C)C`: the IC50 in [1] came to 8500 nM. Besides, in [2], the EC50 was greater than 3000 nM. The matching figures for `CC(C)(C)NC(=O)N[C@@H](Cc1ccccc1)[C@H](O)CNC[C@@H](O)[C@H](Cc1ccccc1)NC(=O)OC(C)(C)C`: 400 nM and 160 nM. Consider `CC(C)(C)OC(=O)N[C@@H](Cc1ccccc1)[C@H](O)CNC[C@@H](O)[C@H](Cc1ccccc1)NC(=O)OC(C)(C)C`, for which, in [3], the concentration peaked (Cmax) at 240 nM. Further, the bioavailability in data set [4] was found to be 40%. Besides, the figures for the EC50 in data set [5], in [2] and in data set [7] were 170 nM, 80 nM and 25 nM, respectively. Further, the IC50 on Pepsin A is greater than 31000 nM; in data set [1] it was 125 nM; on Cathepsin D, greater than 31000 nM; against Renin, greater than 100000 nM. The compound further came in with a half-life in data set [6] of 4.2 h. `O=C(N[C@@H](Cc1ccccc1)[C@H](O)CNC[C@@H](O)[C@H](Cc1ccccc1)NC(=O)OCc1ccccc1)OCc1ccccc1` returned an IC50 in data set [1] of 3400 nM. In [2], the EC50 is greater than 5000 nM.

`CC(C)OC(=O)N[C@@H](Cc1ccccc1)[C@H](O)CNC[C@@H](O)[C@H](Cc1ccccc1)NC(=O)OC(C)C` registered an IC50 in [1] of 900 nM. Also, the EC50 in data set [2] stood at 1000 nM. For `CC(C)(C)OC(=O)NC(CC1CCCCC1)[C@H](O)CNC[C@@H](O)C(CC1CCCCC1)NC(=O)OC(C)(C)C` (stereo not given in full), in that order: 800 nM and 660 nM.

In the case of `CC(C)(C)OC(=O)N[C@@H](Cc1ccccc1)[C@H](O)COC[C@@H](O)[C@H](Cc1ccccc1)NC(=O)OC(C)(C)C`, the IC50 in [1] is greater than 10000 nM. For `CC(C)(C)OC(=O)NC(Cc1ccc(O)cc1)[C@H](O)CNC[C@@H](O)[C@H](Cc1ccccc1)NC(=O)OC(C)(C)C` (stereo not given in full), in data set [1], the IC50 was 100 nM. In addition, the EC50 in [2] stood at 60 nM.

As for `CC(C)(C)OC(=O)NC(CCc1ccccc1)[C@H](O)CNC[C@@H](O)[C@H](Cc1ccccc1)NC(=O)OC(C)(C)C` (stereo not given in full), the half-maximal inhibitory concentration (IC50) in [1] turned out to be 500 nM. Further, the EC50 in data set [2] was found to be 690 nM.

`CC(C)(C)COC(=O)N[C@@H](Cc1ccccc1)[C@H](O)CNC[C@@H](O)[C@H](Cc1ccccc1)NC(=O)OCC(C)(C)C` showed an IC50 in data set [1] of 6000 nM.

As for `CN(CC(O)[C@H](Cc1ccccc1)NC(=O)OC(C)(C)C)C[C@@H](O)[C@H](Cc1ccccc1)NC(=O)OC(C)(C)C` (stereo not given in full), the IC50 in [1] was greater than 10000 nM. Regarding `CC(C)(C)OC(=O)N[C@@H](Cc1ccccc1)[C@@H](O)CNCC(O)[C@@H](Cc1ccccc1)NC(=O)OC(C)(C)C` (stereo not given in full), the IC50 in data set [1] was greater than 10000 nM. The same measure, in the same setting: under `CC(C)(C)OC(=O)N[C@@H](Cc1ccccc1)[C@@H](O)CNC[C@H](O)[C@H](Cc1ccccc1)NC(=O)OC(C)(C)C` stands greater than 10000 nM. In data set [1], `CC(C)(C)OC(=O)N[C@@H](Cc1ccccc1)[C@H](O)CNC[C@@H](O)[C@H](Cc1ccccc1)NC(=O)SC(C)(C)C` gave an IC50 of 700 nM. Besides, the EC50 in data set [2] was 800 nM.

As to `CC(C)(C)OC(=O)N[C@@H](Cc1ccccc1)[C@H](O)CNC[C@H](O)[C@@H](Cc1ccccc1)NC(=O)OC(C)(C)C`, the 50% inhibitory concentration (IC50) in data set [1] is greater than 10000 nM. Still for that read-out and setting: then `CC(C)(C)OC(=O)N[C@@H](Cc1ccccc1)[C@H](O)CNC[C@@H](O)[C@@H](Cc1ccccc1)NC(=O)OC(C)(C)C`, with 10000 nM. Regarding `CCC(C)C(NC(=O)OC(C)(C)C)[C@H](O)CNC[C@@H](O)C(NC(=O)OC(C)(C)C)[C@@H](C)CC` (single isomer, unassigned), half-maximal inhibition in [1] (IC50) was put at 4500 nM. Moreover, the EC50 in data set [2] came to 5300 nM.
